# Experimental data: ChEMBL document CHEMBL4270570 (Eur J Med Chem, 2018)
# How the values were obtained:
# [1] = Effective permeability of the compound at 10 uM after 5 hrs by PAMPA; type: ADME
# In short: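 Lipid-precoated PAMPA plates thawed 30 min at room temperature. Compounds diluted from 10 mM DMSO stock into DPBS to 10 µM final and placed in donor wells, with DPBS in acceptor wells. Incubated 5 h at 25 °C without agitation. Donor and acceptor concentrations measured by LC-MS/MS. Pe calculated from acceptor and equilibrium concentrations, filter area 0.3 cm² and well volumes.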
# [2] = biological target: Human immunodeficiency virus type 1 reverse transcriptase (Human immunodeficiency virus 1, UniProt Q72547); experiment: Inhibition of HIV1 reverse transcriptase RNaseH activity using 3'-fluorescein/5'-Dabcyl labeled HTS-1 substrate
# Gag-Pol polyprotein = Gag-Pol polyprotein (Human immunodeficiency virus type 1 group M subtype B (isolate HXB2)(HIV-1), UniProt P04585); experiment: Inhibition of HIV1 reverse transcriptase polymerase activity using 18 nucleotide DNA primer and 100 nucleotide DNA template after 30 mins; parameters: species or system Human immunodeficiency virus 1
# In short: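 Full-length RT at 20 nM with 40 nM template/primer (18-nt DNA primer on 100-nt DNA template) and 10 µM dNTPs in 50 mM Tris pH 7.8, 50 mM NaCl. Started with 6 mM MgCl2, with 1% DMSO and increasing compound concentrations. Primer extension ran 30 min at 37 °C and was stopped with 100 mM EDTA.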
# [3] = biological target: Human immunodeficiency virus type 1 integrase (Human immunodeficiency virus 1, UniProt Q7ZJM1); experiment: Inhibition of HIV integrase strand transfer activity using 5'-biotin/3'-Cy5-labeled DNA substrate preincubated for 5 mins followed by substrate addition measured after 30 mins by HTS assay
# Chain of Human immunodeficiency virus type 1 integrase (Q7ZJM1 whole entry): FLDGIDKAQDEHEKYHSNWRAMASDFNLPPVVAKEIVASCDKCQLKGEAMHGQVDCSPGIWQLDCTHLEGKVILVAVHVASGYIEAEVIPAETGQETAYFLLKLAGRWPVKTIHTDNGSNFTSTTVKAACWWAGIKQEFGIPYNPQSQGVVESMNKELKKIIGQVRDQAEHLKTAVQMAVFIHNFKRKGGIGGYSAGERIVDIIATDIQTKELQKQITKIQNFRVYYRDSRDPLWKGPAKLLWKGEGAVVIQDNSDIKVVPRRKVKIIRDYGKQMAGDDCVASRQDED
# [4] = tested on: Human immunodeficiency virus 1; experiment: Antiviral activity against HIV1 infected in CD4/CXCR4/CCR5 expressing human P4R5 MAGI cells preincubated with cells for 24 hrs followed by viral infection measured after 48 hrs by beta-galactosidase reporter gene assay; type: functional, organism-based
# [5] = Cytotoxicity against human P4R5 MAGI cells; type: cell-based
# In short: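 P4R5 cells express CD4, CXCR4, CCR5 and an HIV LTR-driven β-galactosidase reporter. They were seeded at 4×10^3 cells per well in DMEM/10% FBS with puromycin (1 µg/mL).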
Structure (SMILES),Peff [1],IC50 [2],IC50 (Gag-Pol polyprotein),IC50 [3],EC50 [4],CC50 [5]
O=c1cc(Sc2ccc(-c3ccc(O)cc3)cc2)[nH]c(=O)n1O,0.039 ×10⁻⁶ cm/s,0.004 µM,> 10 µM,0.17 µM,> 20 µM,> 100 µM
O=c1cc(Sc2cccc(-c3cccc(C(F)(F)F)c3)c2)[nH]c(=O)n1O,–,0.007 µM,7.7 µM,> 1 µM,8.3 µM,> 100 µM
O=c1cc(Sc2ccc(C(F)(F)F)cc2)[nH]c(=O)n1O,–,0.031 µM,> 10 µM,> 10 µM,> 20 µM,> 100 µM
O=c1cc(Sc2cccc(-c3ccc(F)c(Cl)c3)c2)[nH]c(=O)n1O,–,0.005 µM,5.6 µM,> 1 µM,11 µM,> 100 µM
COc1ccc(-c2ccc(Sc3cc(=O)n(O)c(=O)[nH]3)cc2)cc1OC,0.9 ×10⁻⁶ cm/s,0.004 µM,10 µM,0.33 µM,> 20 µM,> 100 µM
Cc1cc(-c2ccc(Sc3cc(=O)n(O)c(=O)[nH]3)cc2)ccc1F,–,0.005 µM,> 10 µM,> 10 µM,18 µM,> 100 µM
CCc1ccccc1Sc1cc(=O)n(O)c(=O)[nH]1,–,0.01 µM,> 10 µM,0.75 µM,6.2 µM,> 100 µM
COc1ccc(-c2ccc(Sc3cc(=O)n(O)c(=O)[nH]3)cc2)cc1,–,0.006 µM,10 µM,> 100 µM,10 µM,> 100 µM
Cc1ccc(Sc2cc(=O)n(O)c(=O)[nH]2)cc1,0.92 ×10⁻⁶ cm/s,0.033 µM,> 10 µM,2.8 µM,> 20 µM,> 100 µM
O=c1cc(Sc2ccc(Br)cc2)[nH]c(=O)n1O,–,0.01 µM,7 µM,–,–,–
O=c1cc(Sc2ccc(-c3cccc(F)c3)cc2)[nH]c(=O)n1O,–,0.005 µM,10 µM,> 1 µM,7.2 µM,> 100 µM
O=c1cc(Sc2ccccc2Br)[nH]c(=O)n1O,–,0.008 µM,> 10 µM,1.1 µM,6.5 µM,> 100 µM
O=c1cc(Sc2ccc(O)cc2)[nH]c(=O)n1O,–,0.011 µM,> 10 µM,1.6 µM,> 20 µM,> 100 µM
O=c1cc(Sc2ccccc2-c2ccc(C(F)(F)F)cc2)[nH]c(=O)n1O,–,0.013 µM,> 10 µM,> 100 µM,7 µM,> 100 µM
O=c1cc(Sc2ccc([N+](=O)[O-])cc2)[nH]c(=O)n1O,0.032 ×10⁻⁶ cm/s,0.012 µM,> 10 µM,3.4 µM,> 20 µM,> 100 µM
O=c1cc(Sc2cccc(Cl)c2)[nH]c(=O)n1O,–,0.011 µM,> 10 µM,0.59 µM,6.3 µM,> 100 µM
O=c1cc(Sc2cccc(-c3ccc(Cl)cc3)c2)[nH]c(=O)n1O,–,0.005 µM,7.8 µM,> 1 µM,10 µM,> 100 µM
COc1cc(OC)cc(-c2ccc(Sc3cc(=O)n(O)c(=O)[nH]3)cc2)c1,–,0.006 µM,> 10 µM,> 100 µM,17 µM,> 100 µM
O=c1cc(Sc2ccccc2F)[nH]c(=O)n1O,–,0.015 µM,> 10 µM,0.77 µM,4.7 µM,> 100 µM
COc1ccccc1Sc1cc(=O)n(O)c(=O)[nH]1,–,0.017 µM,> 10 µM,8.4 µM,9 µM,> 100 µM
O=c1cc(Sc2ccc(-c3ccc(F)cc3)cc2)[nH]c(=O)n1O,–,0.006 µM,> 10 µM,> 1 µM,12 µM,> 100 µM
Cc1ccc(-c2ccc(Sc3cc(=O)n(O)c(=O)[nH]3)cc2)cc1,–,0.006 µM,7 µM,> 1 µM,7.5 µM,> 100 µM
O=c1cc(Sc2cccc(F)c2)[nH]c(=O)n1O,–,0.014 µM,> 10 µM,0.49 µM,9.1 µM,> 100 µM
